Our source for the inhibition values is ChEMBL document CHEMBL1165965, “Synthesis and structure-activity relationships of 1,2,3,4-tetrahydropyrido[2,3-b]pyrazines as potent and selective inhibitors of the anaplastic lymphoma kinase” (Bioorg Med Chem, 2010).

Bounds are passed on as bounds.

Assay [1] addresses Calcium/calmodulin-dependent protein kinase type II subunit alpha (Homo sapiens) (UniProt Q9UQM7). As to the kind of experiment: Inhibition of CAMK2A at 1 uM. The method in brief:
(§1)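 Ambit KINOMEscan screen at a single concentration across a 250–400 kinase panel, recorded as percent inhibition. Selectivity was expressed as S(90), the fraction of kinases inhibited >90%.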

Assay [2] has as its target T1, Serine/threonine-protein kinase D2 (Homo sapiens) (UniProt Q9BZL6).
T1 sequence (whole entry): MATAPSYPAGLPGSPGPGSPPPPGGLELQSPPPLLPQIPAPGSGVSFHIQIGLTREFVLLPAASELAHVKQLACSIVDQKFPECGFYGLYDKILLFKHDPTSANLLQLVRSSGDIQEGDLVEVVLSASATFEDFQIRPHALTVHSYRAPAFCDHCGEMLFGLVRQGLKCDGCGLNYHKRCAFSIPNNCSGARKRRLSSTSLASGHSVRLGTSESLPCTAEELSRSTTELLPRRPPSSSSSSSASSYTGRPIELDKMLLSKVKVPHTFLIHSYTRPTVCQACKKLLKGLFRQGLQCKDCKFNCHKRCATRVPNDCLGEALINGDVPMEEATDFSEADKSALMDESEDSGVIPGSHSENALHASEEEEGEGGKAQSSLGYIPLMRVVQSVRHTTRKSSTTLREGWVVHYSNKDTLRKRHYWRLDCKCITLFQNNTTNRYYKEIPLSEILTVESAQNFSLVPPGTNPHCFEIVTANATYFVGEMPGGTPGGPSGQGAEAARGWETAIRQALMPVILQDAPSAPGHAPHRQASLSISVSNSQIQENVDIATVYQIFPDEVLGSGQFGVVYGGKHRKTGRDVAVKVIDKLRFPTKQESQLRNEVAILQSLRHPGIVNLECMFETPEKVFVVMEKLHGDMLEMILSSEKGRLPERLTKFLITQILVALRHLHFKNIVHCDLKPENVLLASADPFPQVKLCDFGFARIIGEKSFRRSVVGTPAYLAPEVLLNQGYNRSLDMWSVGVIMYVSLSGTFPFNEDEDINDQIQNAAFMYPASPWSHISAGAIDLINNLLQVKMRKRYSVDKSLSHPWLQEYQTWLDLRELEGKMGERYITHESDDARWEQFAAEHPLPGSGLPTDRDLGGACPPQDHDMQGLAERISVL
As to the kind of experiment: Inhibition of PRKD2 at 1 uM.

Assay [3] addresses Serine/threonine-protein kinase MRCK gamma (Homo sapiens) (UniProt Q6DT37). Briefly: Inhibition of DMPK2 at 1 uM. The method in brief: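 Single-concentration screen using Ambit Bioscience KINOMEscan technology across a panel of 250–400 kinases. Per-kinase inhibition from this screen was summarized as S(90), the fraction of kinases inhibited by more than 90%.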
For assay [4], the target named is T2, Serine/threonine-protein kinase DCLK2 (Homo sapiens) (UniProt Q8N568).
T2 sequence (whole entry): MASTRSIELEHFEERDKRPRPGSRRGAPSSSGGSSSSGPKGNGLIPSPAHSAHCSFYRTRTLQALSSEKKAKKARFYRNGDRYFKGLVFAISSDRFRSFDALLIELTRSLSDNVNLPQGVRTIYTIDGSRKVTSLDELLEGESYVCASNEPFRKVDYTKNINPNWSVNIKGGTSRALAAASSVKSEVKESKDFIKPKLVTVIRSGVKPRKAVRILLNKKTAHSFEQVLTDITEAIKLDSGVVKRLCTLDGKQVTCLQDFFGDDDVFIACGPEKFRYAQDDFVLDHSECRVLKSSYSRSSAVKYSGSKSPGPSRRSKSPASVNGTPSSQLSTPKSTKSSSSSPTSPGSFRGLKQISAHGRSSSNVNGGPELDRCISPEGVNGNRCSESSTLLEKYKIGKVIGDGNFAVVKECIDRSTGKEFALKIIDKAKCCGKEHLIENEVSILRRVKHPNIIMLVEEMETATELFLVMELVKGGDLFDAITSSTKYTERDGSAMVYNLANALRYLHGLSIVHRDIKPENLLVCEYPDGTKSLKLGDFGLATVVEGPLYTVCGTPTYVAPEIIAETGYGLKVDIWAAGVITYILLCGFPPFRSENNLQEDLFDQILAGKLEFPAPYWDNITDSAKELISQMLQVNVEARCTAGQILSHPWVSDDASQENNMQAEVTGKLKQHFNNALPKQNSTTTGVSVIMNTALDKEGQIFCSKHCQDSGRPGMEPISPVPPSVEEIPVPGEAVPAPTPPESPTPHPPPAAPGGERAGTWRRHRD
Briefly: Inhibition of DCAMKL2 at 1 uM.

The test system of assay [5] is Serine/threonine-protein kinase B-raf (Homo sapiens), P15056 [V600E]. Briefly: Inhibition of BRAF V600E mutant at 1 uM. The method in brief: as §1
Chain of Serine/threonine-protein kinase B-raf (Homo sapiens), P15056 [V600E] (P15056 whole entry V600E): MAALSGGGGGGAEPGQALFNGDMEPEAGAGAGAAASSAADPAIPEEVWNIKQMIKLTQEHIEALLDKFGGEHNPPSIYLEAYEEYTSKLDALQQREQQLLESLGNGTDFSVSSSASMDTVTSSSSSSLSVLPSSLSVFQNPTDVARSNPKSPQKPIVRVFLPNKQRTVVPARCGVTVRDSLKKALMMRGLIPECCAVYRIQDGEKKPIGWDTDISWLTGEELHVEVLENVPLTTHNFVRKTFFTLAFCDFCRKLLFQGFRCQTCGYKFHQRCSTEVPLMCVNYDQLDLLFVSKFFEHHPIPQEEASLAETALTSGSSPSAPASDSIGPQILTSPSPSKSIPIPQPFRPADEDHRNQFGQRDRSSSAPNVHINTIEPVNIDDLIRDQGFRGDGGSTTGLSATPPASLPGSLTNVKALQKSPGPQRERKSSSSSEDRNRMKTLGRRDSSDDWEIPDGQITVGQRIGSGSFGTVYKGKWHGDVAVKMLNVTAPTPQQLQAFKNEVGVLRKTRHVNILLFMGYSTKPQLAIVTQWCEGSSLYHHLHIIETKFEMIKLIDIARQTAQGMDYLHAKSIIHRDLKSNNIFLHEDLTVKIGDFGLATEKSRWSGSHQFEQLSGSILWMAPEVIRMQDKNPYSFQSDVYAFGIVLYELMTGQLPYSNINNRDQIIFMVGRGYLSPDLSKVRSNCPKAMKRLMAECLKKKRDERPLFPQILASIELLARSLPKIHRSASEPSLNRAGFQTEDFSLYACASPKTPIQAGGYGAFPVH
In assay [6] the target is Maternal embryonic leucine zipper kinase (Homo sapiens) (UniProt Q14680). As to the kind of experiment: Inhibition of MELK at 1 uM. The method, boiled down: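 Kinase-panel screen using KINOMEscan technology, with 250–400 kinases per panel. Each compound was tested at a single concentration, and inhibition of each kinase was recorded. Selectivity was summarised as S(90), the fraction of kinases inhibited by more than 90%.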
Chain of Maternal embryonic leucine zipper kinase (Homo sapiens) (Q14680 whole entry, looked up): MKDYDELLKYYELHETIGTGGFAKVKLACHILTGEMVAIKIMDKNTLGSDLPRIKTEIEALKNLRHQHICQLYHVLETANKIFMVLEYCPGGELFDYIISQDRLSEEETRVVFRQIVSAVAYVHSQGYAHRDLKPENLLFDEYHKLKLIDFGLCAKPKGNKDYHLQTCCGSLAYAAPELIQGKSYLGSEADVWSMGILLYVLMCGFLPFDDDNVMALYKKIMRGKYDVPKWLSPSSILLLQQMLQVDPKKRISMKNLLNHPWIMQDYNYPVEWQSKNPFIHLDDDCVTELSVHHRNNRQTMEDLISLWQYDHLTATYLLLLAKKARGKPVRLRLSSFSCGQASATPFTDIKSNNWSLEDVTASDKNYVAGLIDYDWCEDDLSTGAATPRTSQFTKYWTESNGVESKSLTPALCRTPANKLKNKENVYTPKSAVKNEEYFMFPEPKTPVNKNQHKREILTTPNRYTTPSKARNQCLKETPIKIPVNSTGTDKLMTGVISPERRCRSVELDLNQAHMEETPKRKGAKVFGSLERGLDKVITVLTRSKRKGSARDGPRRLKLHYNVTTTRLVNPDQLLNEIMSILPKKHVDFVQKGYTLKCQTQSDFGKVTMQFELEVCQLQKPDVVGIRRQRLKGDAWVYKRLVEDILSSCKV

Assay [7] addresses T3, Activin receptor type-1 (Homo sapiens) (UniProt Q04771).
T3 sequence (whole entry): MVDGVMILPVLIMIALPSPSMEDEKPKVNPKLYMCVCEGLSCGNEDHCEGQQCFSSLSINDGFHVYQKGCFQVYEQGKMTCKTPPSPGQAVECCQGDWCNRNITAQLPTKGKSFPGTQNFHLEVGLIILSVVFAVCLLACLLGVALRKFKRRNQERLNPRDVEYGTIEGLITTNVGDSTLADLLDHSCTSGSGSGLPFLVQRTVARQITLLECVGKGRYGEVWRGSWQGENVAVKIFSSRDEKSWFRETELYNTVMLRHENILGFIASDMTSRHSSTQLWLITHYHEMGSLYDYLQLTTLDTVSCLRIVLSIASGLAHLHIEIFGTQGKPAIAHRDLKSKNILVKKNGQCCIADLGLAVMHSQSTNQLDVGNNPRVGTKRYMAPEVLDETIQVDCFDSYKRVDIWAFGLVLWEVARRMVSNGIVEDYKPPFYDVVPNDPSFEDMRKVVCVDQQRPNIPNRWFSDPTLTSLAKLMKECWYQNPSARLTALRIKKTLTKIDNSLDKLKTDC
Briefly: Inhibition of ACVR1 at 1 uM. The method, boiled down: as §1

The target in assay [8] is Serine/threonine-protein kinase 38-like (Homo sapiens) (UniProt Q9Y2H1). Briefly: Inhibition of NDR2 at 1 uM.
Chain of Serine/threonine-protein kinase 38-like (Homo sapiens) (Q9Y2H1 2-464 limits assumed): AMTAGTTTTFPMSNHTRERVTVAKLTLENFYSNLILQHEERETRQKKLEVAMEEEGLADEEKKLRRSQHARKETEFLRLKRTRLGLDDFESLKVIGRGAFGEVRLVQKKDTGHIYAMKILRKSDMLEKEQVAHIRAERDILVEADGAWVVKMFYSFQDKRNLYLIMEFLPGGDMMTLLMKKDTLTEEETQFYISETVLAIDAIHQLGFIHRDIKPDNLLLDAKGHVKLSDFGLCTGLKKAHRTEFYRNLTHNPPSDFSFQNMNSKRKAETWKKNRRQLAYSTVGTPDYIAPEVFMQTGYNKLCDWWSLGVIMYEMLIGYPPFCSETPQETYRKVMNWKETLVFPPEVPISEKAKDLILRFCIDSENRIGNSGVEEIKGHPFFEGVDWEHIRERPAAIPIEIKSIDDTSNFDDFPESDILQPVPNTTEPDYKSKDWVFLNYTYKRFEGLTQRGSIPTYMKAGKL

Chain of Calcium/calmodulin-dependent protein kinase type II subunit alpha (Homo sapiens) (Q9UQM7 whole entry): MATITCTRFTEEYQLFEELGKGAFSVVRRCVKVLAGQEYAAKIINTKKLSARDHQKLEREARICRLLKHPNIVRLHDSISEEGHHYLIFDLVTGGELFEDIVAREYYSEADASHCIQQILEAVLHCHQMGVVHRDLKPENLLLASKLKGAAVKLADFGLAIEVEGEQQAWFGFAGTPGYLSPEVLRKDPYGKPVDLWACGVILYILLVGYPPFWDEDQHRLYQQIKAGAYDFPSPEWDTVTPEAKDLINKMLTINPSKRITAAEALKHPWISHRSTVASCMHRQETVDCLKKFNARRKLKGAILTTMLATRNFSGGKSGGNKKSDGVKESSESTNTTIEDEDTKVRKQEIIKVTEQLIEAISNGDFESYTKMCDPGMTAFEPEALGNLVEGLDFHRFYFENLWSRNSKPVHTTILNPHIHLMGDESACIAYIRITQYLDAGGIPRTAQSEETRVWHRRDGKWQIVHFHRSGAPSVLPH
Chain of Serine/threonine-protein kinase MRCK gamma (Homo sapiens) (Q6DT37 whole entry): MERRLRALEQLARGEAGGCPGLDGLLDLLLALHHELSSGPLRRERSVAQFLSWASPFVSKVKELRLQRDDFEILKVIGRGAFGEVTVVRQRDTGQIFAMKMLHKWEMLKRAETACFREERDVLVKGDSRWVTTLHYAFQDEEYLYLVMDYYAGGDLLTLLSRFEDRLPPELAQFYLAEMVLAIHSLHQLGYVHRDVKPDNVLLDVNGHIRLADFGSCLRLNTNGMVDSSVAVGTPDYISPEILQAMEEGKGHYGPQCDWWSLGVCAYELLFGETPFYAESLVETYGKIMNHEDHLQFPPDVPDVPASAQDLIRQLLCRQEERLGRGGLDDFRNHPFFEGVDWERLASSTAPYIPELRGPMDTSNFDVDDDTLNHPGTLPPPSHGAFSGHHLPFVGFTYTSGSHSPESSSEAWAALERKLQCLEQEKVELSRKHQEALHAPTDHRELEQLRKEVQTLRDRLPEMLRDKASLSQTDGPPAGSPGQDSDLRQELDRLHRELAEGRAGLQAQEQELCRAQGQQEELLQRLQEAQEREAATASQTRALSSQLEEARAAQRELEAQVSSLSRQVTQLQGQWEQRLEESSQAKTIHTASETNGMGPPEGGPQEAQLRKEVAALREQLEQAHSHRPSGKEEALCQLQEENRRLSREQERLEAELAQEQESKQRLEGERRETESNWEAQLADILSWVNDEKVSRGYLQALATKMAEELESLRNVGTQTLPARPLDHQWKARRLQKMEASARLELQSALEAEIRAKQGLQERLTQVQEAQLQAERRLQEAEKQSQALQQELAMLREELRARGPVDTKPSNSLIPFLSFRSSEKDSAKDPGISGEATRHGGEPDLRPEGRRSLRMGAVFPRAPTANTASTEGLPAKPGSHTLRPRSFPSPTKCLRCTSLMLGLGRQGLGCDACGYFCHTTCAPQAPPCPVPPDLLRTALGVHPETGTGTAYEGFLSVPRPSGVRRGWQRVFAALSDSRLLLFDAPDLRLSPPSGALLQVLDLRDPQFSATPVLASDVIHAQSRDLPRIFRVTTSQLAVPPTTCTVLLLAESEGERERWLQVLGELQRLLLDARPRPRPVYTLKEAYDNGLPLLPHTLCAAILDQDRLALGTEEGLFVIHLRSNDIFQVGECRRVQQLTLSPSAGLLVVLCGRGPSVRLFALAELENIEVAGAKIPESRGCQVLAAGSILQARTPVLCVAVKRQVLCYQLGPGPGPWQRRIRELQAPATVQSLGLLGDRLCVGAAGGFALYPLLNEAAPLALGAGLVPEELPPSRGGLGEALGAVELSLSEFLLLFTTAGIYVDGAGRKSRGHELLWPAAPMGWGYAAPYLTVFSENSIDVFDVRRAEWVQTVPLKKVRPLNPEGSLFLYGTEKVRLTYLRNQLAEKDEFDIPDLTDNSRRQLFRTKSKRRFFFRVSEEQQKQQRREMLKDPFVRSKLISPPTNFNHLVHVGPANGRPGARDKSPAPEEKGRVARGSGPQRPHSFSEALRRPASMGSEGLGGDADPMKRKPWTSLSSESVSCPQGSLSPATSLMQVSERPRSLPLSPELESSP

Turning to `FC(F)(F)c1ccc(Cl)cc1CN1CCNc2ncc(-c3ccnc(N4CCNCC4)c3)cc21`, the inhibition in assay [1] was less than 50%; in assay [2] it was less than 50%; in assay [3], less than 50%; in assay [4], 96%; in assay [5], less than 50%; in assay [6], less than 50%. Further, the inhibition in assay [7] and in assay [8] was less than 50% each time.
As to `CN1CCN(c2ccc(-c3cnc4c(c3)N(Cc3cc(Cl)ccc3Cl)CCN4)cn2)CC1`, the inhibition in assay [1], in assay [2], in assay [3], in assay [4], in assay [5] and in assay [6] was less than 50% each time. Besides, the inhibition in assay [7] and in assay [8] was less than 50% each time.
With `COC1CCN(C(=O)c2ccc(-c3cnc4c(c3)N(Cc3cc(Cl)ccc3C(F)(F)F)CCN4)cc2)CC1`, the inhibition in assay [1], in assay [2], in assay [3], in assay [5], in assay [6] and in assay [7] was less than 50% in each case. In assay [8], this compound yielded an inhibition of less than 50%.
As to `O=C(c1ccc(-c2cnc3c(c2)N(Cc2cc(Cl)ccc2C(F)(F)F)CCN3)cc1)N1CCCCC1`, the inhibition in assay [1], in assay [2], in assay [3], in assay [5], in assay [6] and in assay [7] was less than 50% throughout. The same compound gave an inhibition in assay [8] of less than 50%.
`O=C(O)c1ccc(-c2cnc3c(c2)N(Cc2cc(Cl)ccc2C(F)(F)F)CCN3)cc1`: the inhibition in assay [1], in assay [2], in assay [3], in assay [5], in assay [6] and in assay [7] was less than 50% throughout. This compound also registered an inhibition in assay [8] of less than 50%.
Regarding `CN1CCN(c2ccc(-c3cnc4c(c3)N(Cc3cc(F)ccc3F)CCN4)cn2)CC1`, the inhibition in assay [1], in assay [2], in assay [3], in assay [4], in assay [5] and in assay [6] was less than 50% each time. Besides, the inhibition in assay [7] and in assay [8] was less than 50% throughout.
In the case of `O=C(c1ccc(-c2cnc3c(c2)N(Cc2cc(Cl)ccc2C(F)(F)F)CCN3)cc1)N1CCC(N2CCCC2)CC1`, the inhibition in assay [1], in assay [2], in assay [3], in assay [5], in assay [6] and in assay [7] was less than 50% throughout. Also, the inhibition in assay [8] is less than 50%.
As for `CN1CCN(c2ccc(-c3cnc4c(c3)N(Cc3c(F)ccc(F)c3Cl)CCN4)cn2)CC1`, the inhibition in assay [1], in assay [2], in assay [3], in assay [4], in assay [5] and in assay [6] was less than 50% each time. The inhibition in assay [7] and in assay [8] was less than 50% throughout.
Regarding `CC(=O)N1CCN(c2cc(-c3cnc4c(c3)N(Cc3cc(Cl)ccc3C(F)(F)F)CCN4)ccn2)CC1`, the inhibition in assay [1], in assay [2], in assay [3], in assay [4], in assay [5] and in assay [6] was less than 50% in each case. In addition, the inhibition in assay [7] and in assay [8] was less than 50% in each case.
Regarding `CN1CCN(c2ccc(-c3cnc4c(c3)N(Cc3cc(Cl)ccc3C(F)(F)F)CCN4)cn2)CC1`, the inhibition in assay [1], in assay [2], in assay [3], in assay [4], in assay [5] and in assay [6] was less than 50% throughout. Moreover, the inhibition in assay [7] and in assay [8] was less than 50% in each case.
